# From PubChem BioAssay
# Calls of active or inactive are those of the source.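 Rule for the calls, unless noted: active = GFP response above 150% of the DMSO level; inconclusive = fewer than 70 events counted for a yeast strain; inactive = the rest.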
# Columns and labels:
# [1] = hit retest on RPL19A-GFP reporter strain – cell-based, S. cerevisiae, flow cytometry, cherry picks, mother/daughter gates, confirmation (AID 2270;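 active = GFP response below 50% of the DMSO control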); conditions: 3 h, at 10 µM, stronger effect = lower value, 100 = same GFP as DMSO wells
# [2] = yeast TOR pathway reporter LAP4-GFP change – cell-based, cherry picks, flow cytometry, mother/daughter gates, confirmation (AID 2271;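 active = GFP response above 150% of the DMSO control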;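 note: ratio of sample to DMSO plate mean so 100% equals DMSO level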); conditions: S. cerevisiae LAP4-GFP strain, 3 h, at 10 µM, stronger effect = higher value, 100 means same as DMSO control
# How it was run: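 Test system: GFP-fusion yeast strain. Medium: synthetic complete (SC) yeast growth medium. Timing: 3 h treatment at 30 °C with rotation. Measured by: GFP by flow cytometry. Control set: positive rapamycin (400 ng/mL), negative DMSO.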
# [3] = TOR pathway reporter MEP2-GFP, retest of hits – S. cerevisiae, flow cytometry GFP, cherry picks, confirmation (AID 2272;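 active = GFP response above 150% of the DMSO control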;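 note: ratio of well signal to plate DMSO mean so 100% equals DMSO level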); conditions: S. cerevisiae MEP2-GFP strain, 3 h, at 10 µM, stronger effect = higher value
# [4] = yeast AGP1-GFP fluorescence change, single-dose – cell-based, flow cytometry, S. cerevisiae, cherry picks, confirmation (AID 2273);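 note: median GFP channel fluorescence over the whole cell population gate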; conditions: S. cerevisiae AGP1-GFP strain, 3 h, at 10 µM
# [5] = TOR pathway CIT2 reporter hit retest – S. cerevisiae, GFP fusion, cherry picks, mother/daughter gates, confirmation (AID 2274); conditions: S. cerevisiae CIT2-GFP strain, flow cytometry, 3 h, at 10 µM, stronger effect = higher value
# [6] = measured here: daughter cell gate
# [7] = measured here: mother cell gate
# [8] = measured here: daughter cell gate response
# [9] = measured here: mother cell gate response
Compound,GFP response vs DMSO [1],"GFP response vs DMSO [1, 6] [%]","GFP response vs DMSO [1, 7] [%]",GFP response relative to DMSO [2],"GFP response relative to DMSO [2, 8] [%]","GFP response relative to DMSO [2, 9] [%]",GFP response vs DMSO [3],"GFP response, % of DMSO [4]","GFP response, % of DMSO [5]","GFP response, % of DMSO [5, 6] [%]","GFP response, % of DMSO [5, 7] [%]"
CCn1cc([N+](=O)[O-])c(C(=O)Nc2nc(-c3ccc(C)c(C)c3)c(C)s2)n1,98.8% (inactive),98.6,99.2,95.4% (inactive),97.6,94,100% (inactive),101% (inactive),99.7% (inactive),99.1,97.3
COc1ccc(N2CCN(C(=O)C3CCCN(S(=O)(=O)c4ccc(C)cc4)C3)CC2)cc1 (configuration not stated),95.2% (inactive),97.4,93.4,103% (inactive),104,104,105% (inactive),97.3% (inactive),103% (inactive),97.4,105
O=C(NNC1=NCCC1)c1cccc(Br)c1,98% (inactive),98.5,97.9,100% (inactive),97.9,99.5,99.5% (inactive),97.5% (inactive),96.4% (inactive),96.4,94.5
O=C(Nc1nccs1)C(c1ccccc1)N1CCCCC1 (configuration not stated),103% (inactive),100,104,93.1% (inactive),94.2,93.1,103% (inactive),101% (inactive),94.4% (inactive),92,94.4
Cc1cccn2c(=O)c(/C=C(\C#N)C(=O)NC3CCS(=O)(=O)C3)c(N3CCC(C(N)=O)CC3)nc12 (configuration not stated),101% (inactive),98.6,102,98.2% (inactive),97.5,98.4,99% (inactive),89.7% (inactive),97.3% (inactive),97.4,96.8
O=C(Nc1c2c(nn1-c1ccccc1)CS(=O)C2)c1ccco1 (configuration not stated),96.5% (inactive),97.3,95,92.9% (inactive),96,95.4,99.3% (inactive),100% (inactive),97.2% (inactive),99.3,96
CCc1noc(C)c1C(=O)Nc1nc(-c2ccc(Cl)cc2Cl)cs1,95.6% (inactive),95.6,94,97.7% (inactive),96,97.4,103% (inactive),96.1% (inactive),94.4% (inactive),97.6,93.8
CCCc1[nH]nc2c1C(c1ccc(O)cc1OCC)C(C#N)=C(N)O2 (configuration not stated),102% (inactive),104,100,92.9% (inactive),99,92.3,106% (inactive),101% (inactive),104% (inactive),105,104
Cc1cc(NCCCN2CCOCC2)n2ncc(-c3ccccc3)c2n1,99.3% (inactive),98.1,99.6,96.2% (inactive),95.6,98.3,102% (inactive),102% (inactive),95.2% (inactive),98.1,93.4
COc1ccc(-c2nc(N)n(C(C)=O)n2)cc1,103% (inactive),102,104,95% (inactive),97.2,95.2,102% (inactive),97.4% (inactive),110% (inactive),110,111
O=C(Oc1oc(-c2ccco2)nc1C=Nc1ccccc1)c1ccco1,104% (inactive),106,102,160% (active),147,175,107% (inactive),91.2% (inactive),104% (inactive),108,101
N#C/C(=C\c1c(N2CCC(C(N)=O)CC2)nc2ccccn2c1=O)C(=O)NCc1ccco1,97.8% (inactive),98.8,97.6,101% (inactive),99.3,99.5,102% (inactive),99.3% (inactive),104% (inactive),102,101
COc1cccc(C(=O)C(C#N)=C(SC)SC)c1,108% (inactive),102,106,123% (inactive),108,126,97.8% (inactive),95.7% (inactive),80.8% (inactive),80.1,79.4
COc1ccc(C2c3c(oc4ccccc4c3=O)C(=O)N2CCN2CCOCC2)cc1OC (configuration not stated),103% (inactive),95.3,101,119% (inactive),116,114,172% (inactive),105% (inactive),129% (inactive),116,113
CCN(CC)c1ccc(/C=C/c2ccc3ccc(OC)cc3[n+]2CC)cc1,102% (inactive),101,101,117% (inactive),113,119,133% (inactive),98.9% (inactive),107% (inactive),110,104
CCOc1ccc(S(=O)(=O)n2ccnc2C)cc1,99.7% (inactive),100,98.4,96.2% (inactive),97.2,98.3,102% (inactive),102% (inactive),104% (inactive),103,104
Cc1cc(NC(=O)c2cccnc2Cl)ccc1NC(=O)c1cc2ccccc2o1,98% (inactive),97.1,94.5,103% (inactive),101,104,105% (inactive),98.8% (inactive),103% (inactive),97.4,103
COc1cc(NC(=O)c2cc3ccccc3o2)ccc1NC(=O)c1ccco1,99% (inactive),97.9,98.9,96.7% (inactive),97.6,96.1,102% (inactive),94.1% (inactive),104% (inactive),105,103
CCN(c1ccccc1)S(=O)(=O)c1ccc(C(=O)Nc2nnc(COC)o2)cc1,101% (inactive),99.5,102,96.2% (inactive),97.2,98.3,100% (inactive),99.2% (inactive),96.5% (inactive),94.8,98.7
CCC(=O)Oc1oc(-c2ccccc2)nc1C=Nc1ccccc1OC,102% (inactive),102,102,105% (inactive),94.4,108,95.2% (inactive),95.5% (inactive),90.3% (inactive),86.9,92.6
CSc1ccc(/C=C/C(=O)c2ccc(NC(=O)C(C)C)cc2)cc1,98.8% (inactive),97.5,99.1,107% (inactive),103,111,100% (inactive),93.5% (inactive),92.6% (inactive),93.2,90.2
Cc1cccc(NC(=O)c2ccccc2O)c1C,97.3% (inactive),94.7,96.9,112% (inactive),104,116,99.3% (inactive),98.4% (inactive),95.8% (inactive),95.8,94.9
CCOc1ccccc1NC1=C(Cl)C(=O)N(Cc2ccccc2)C1=O,103% (inactive),102,104,96.2% (inactive),97.2,97.2,104% (inactive),98.5% (inactive),99.1% (inactive),99.7,98.7
COc1cccc2c1Oc1ncccc1N(C(=O)CCC(=O)NCc1cccc(C)c1)C2,98.4% (inactive),98.6,99.2,97.9% (inactive),97.6,98.3,100% (inactive),97.6% (inactive),105% (inactive),106,104
COc1cccc(-c2noc(-c3cccnc3)n2)c1,97.2% (inactive),97.1,96.3,102% (inactive),102,100,101% (inactive),97.3% (inactive),103% (inactive),105,102
O=S(=O)(c1ccccc1)N1N=C(c2cccs2)CC1c1ccc(F)cc1 (configuration not stated),99.7% (inactive),97.8,100,97.4% (inactive),94.1,101,100% (inactive),104% (inactive),97.8% (inactive),96.5,98.7
O=c1c2c(-c3cccs3)csc2ncn1/N=C/c1ccccn1,98.4% (inactive),95.2,96.5,119% (inactive),112,121,99% (inactive),99.2% (inactive),91.5% (inactive),92,89.5
